Measurements as given in the RNAGym collection of RNA variant scans (doi:10.1126/science.aae0568).
Variants at the floor of the assay were thinned out.

B1: tRNA (parent)
chain: GUUCCGUUGGCGUAAUGGUAACGCGUCUCCCUCCUAAGGAGAAGACUGCGGGUUCGAGUCCCGUACGGAACG

Variants of: B1
Experiment: yeast fitness relative to wild type (ratio to wild type); higher = fitter; tRNA-Arg(CCU), competitive growth, 37 C, YPD
In short: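 Gene amplicons from the start population and from each of six end populations were read by 100-nucleotide paired-end sequencing. Those end populations came from pooled Saccharomyces cerevisiae strains carrying tRNA-Arg(CCU) gene variants at the native locus, competed in YPD at 37°C for 24 hours. Fitness relative to wild type was worked out from changes in genotype frequencies. Genotypes needed ≥ 100 starting reads, and estimates < 0.5 were set to 0.5.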

Q: Which yeast fitness does the source give for GUUCCGUUGGCGUAAUGGUCACGCGUCUCCCUCCUAAGGAGAAGACUGCGGGCUCGAGUCCCGUACGGAACG [A20C U53C] here?
A: Its yeast fitness is 0.717.

Q: With GUUCCGUUGGCGUAAUGGUGACGCGUCUCCCUCCUACGGAGAAGACUGCGGGUUCGAGUCCCGUACGGAACG [A20G A37C] as the variant, how does the yeast fitness read?
A: Its yeast fitness is 0.929.

Q: Which yeast fitness does the source give for GUUCCGUUGGCGUAAUGGUCACGCGCCUCUCUCCUAAGGAGAAGACUGCGGGUUCGAGUCACGUACGGAACG [A20C U26C C30U C61A] here?
A: Its yeast fitness is no more than 0.5.

Q: For GUUCCGUUGGCGUAAUGGUCACGCGUCCCACUCCUAAGGAGAACGCUGCGGGUUAGAGUCCCCUACGGAACG [A20C U28C C30A G44C A45G C55A G63C], which yeast fitness is on record?
A: Its yeast fitness is no more than 0.5.

Q: Which yeast fitness does the source give for GUUCCGUUGGCGUAAUGGUCACGCGUCCCCCUCCUAAGGUGAAGACUGCGGGUUCGAGUCCCGUACGGAACG [A20C U28C A40U] here?
A: The yeast fitness was 0.971.

Q: With GUUCCGUUGGCGUAAUGGUCACGCGUCCACCUCCUUAGGUGAAGACUGGGGGUUCGAGUCCCCUACGGAUCG [A20C U28C C29A A36U A40U C49G G63C A70U] as the variant, how does the yeast fitness read?
A: Its yeast fitness is no more than 0.5.

Q: With GUUCCGUUGGCGUAAUGGUCACGCGUCUCCCUCCUAAGGAGAAGACUGCGGGUUCGAGUCCCGGACGGAACG [A20C U64G] as the variant, how does the yeast fitness read?
A: Its yeast fitness is 0.746.

Q: Which yeast fitness does the source give for GUUCCGUUGGCGUAAUGGUCACGCGUCUCCCUCCUAAGGAGAAGACACCGGGUUCGAGUCCCGUACGGAACG [A20C U47A G48C] here?
A: Its yeast fitness is 0.526.

Q: With GUUCCGUUGGCGUAAUGGUGACGCGUCUCCCUCCUUAGGAGAAGACUGCGGGUUCGAGUCCCGUAAGGAACG [A20G A36U C66A] as the variant, how does the yeast fitness read?
A: Its yeast fitness is 0.529.

Q: Which yeast fitness does the source give for GUUCCGUUGGCGUAAUGGUGACGCGUCUCCCUCCUCAGGAGAAGACUGGGGGUUCGAGUCGGGUACGGAACG [A20G A36C C49G C61G C62G] here?
A: The yeast fitness was no more than 0.5.

Q: Which yeast fitness does the source give for GUUCCGUUGGCGUAAUGGUGACGCGUCUCCCUCCUUAGGAGAAGACUGCGGGUUGGAGUCCCGUACGGAACG [A20G A36U C55G] here?
A: Its yeast fitness is no more than 0.5.

Q: With GUUCCGUUGGCGUAAUGGUGGCGCGUCUGCCUCCUAAGGAGAAGAGUGCGGAUUCGAGUCCCGUACGGAACG [A20G A21G C29G C46G G52A] as the variant, how does the yeast fitness read?
A: Its yeast fitness is no more than 0.5.

Q: With GUUCCGUUGGCGUAAUGGUGGUGCGUCUCCCUCCUAAGGAGAAGACUGCGGGUUCGAGUCCCGUACGGAACG [A20G A21G C22U] as the variant, how does the yeast fitness read?
A: The yeast fitness was 0.564.

Q: For GUUCCGUUGGCGUAAUGGUCACGCGUCACCCUCCUAAGGAGAAGACUGCGGGUUCGAGUCCCGUACGGAGCG [A20C U28A A70G], which yeast fitness is on record?
A: The yeast fitness was 0.564.

Q: Which yeast fitness does the source give for GUUCCGUUGGCGUAAUGGUGACGCGUCUCCCUCCUAGAGAGAAGACUGCGGGUUUGAGGCCCGUACGGAACG [A20G A37G G38A C55U U59G] here?
A: The yeast fitness was 0.563.

Q: For GUUCCGUUGGCGUAAUGGUCACGCGUCUCCCUCCUAAGGAGAAGACUGCGGGUUCGAGACCGGUACGGACCG [A20C U59A C62G A70C], which yeast fitness is on record?
A: The yeast fitness was no more than 0.5.

Q: For GUUCCGUUGGCGUAAUGGUGACGCGUCUCCCUCCUACGGAGAAGACUGCGGGUUCGAGUCCCGUACGAAACG [A20G A37C G68A], which yeast fitness is on record?
A: Its yeast fitness is 0.515.

Q: Which yeast fitness does the source give for GUUCCGUUGGCGUAAUGGUGACGCGUCUCCCUCCUCAGGAGAAGACUCCGGGCUCGAGUCCCGUACGGACCG [A20G A36C G48C U53C A70C] here?
A: Its yeast fitness is no more than 0.5.

Q: For GUUCCGUUGGCGUAAUGGUGACGCGUCUCCCUCCUUAGGAGAAGACUGCGGGUUCGAGUCCCGUACGCAACG [A20G A36U G68C], which yeast fitness is on record?
A: Its yeast fitness is 0.535.

Q: For GUUCCGUUGGCGUAAUGGUCACGCGUCUCCCUCCCAAGGAGAAGACUGCGCGUUCGAGUGCCGUACGGAUCG [A20C U35C G51C C60G A70U], which yeast fitness is on record?
A: Its yeast fitness is no more than 0.5.

Q: For GUUCCGUUGGCGUAAUGGUCACGCGUCGCCCUCCUAAGGAGAAGACUGCGGGUUCGAGUCCCGUACGGCACG [A20C U28G A69C], which yeast fitness is on record?
A: The yeast fitness was 0.714.

Q: For GUUCCGUUGGCGUAAUGGUCACGCGUCUCCCUCCUAAGGAGAAGACUGCGGGUUCGAGUCCCGUACCGGACG [A20C G67C A69G], which yeast fitness is on record?
A: The yeast fitness was 0.539.

Q: For GUUCCGUUGGCGUAAUGGUCACGCGUCUCCCUCCUAAGGAGAAGACUGCGGGUUCGAGCCCCGUACGGAACG [A20C U59C], which yeast fitness is on record?
A: The yeast fitness was 0.749.

Q: For GUUCCGUUGGCGUAAUGGUGACGCGUCUCCCUCCUUAGGAGAAGACUGGGGGUUCGAGUCCCGUACGGAACG [A20G A36U C49G], which yeast fitness is on record?
A: The yeast fitness was no more than 0.5.

Q: For GUUCCGUUGGCGUAAUGGUCACGCGUCUCCCUCCAGAGGAGAACACUGCGGGUUCGAGUCCCGUACGUAACG [A20C U35A A36G G44C G68U], which yeast fitness is on record?
A: The yeast fitness was no more than 0.5.

Q: Which yeast fitness does the source give for GUUCCGUUGGCGUAAUGGUCACGCGUCUCCCGCCUAAGGAGAAGGCUGCGGGAACGAGUCCCGUACGGAACG [A20C U32G A45G U53A U54A] here?
A: Its yeast fitness is 0.533.

Q: Which yeast fitness does the source give for GUUCCGUUGGCGUAAUGGUGACGCGUCUCCCUCCUUAGGAGAAGACUGCGGGUUCGAGUCCCGUACGGAACG [A20G A36U] here?
A: Its yeast fitness is 0.644.

Q: With GUUCCGUUGGCGUAAUGGUGACGCGUCUCCCUCCUGAGGAGAAGACUGCGGGUUCGAGUCCCGUACGGAACG [A20G A36G] as the variant, how does the yeast fitness read?
A: The yeast fitness was 1.01.

Q: With GUUCCGUUGGCGUAAUGGUCACGCGUCUCCCUCCUAAGGAGAAGACUGCGGGUUCGAGACCCGUCCGGACCG [A20C U59A A65C A70C] as the variant, how does the yeast fitness read?
A: The yeast fitness was no more than 0.5.

Q: For GUUCCGUUGGCGUAAUGGUCACGCGUCCCCCUCAUAAGGAGAAGACUGCGGGUUCGAGUCCCGUACGGAACG [A20C U28C C34A], which yeast fitness is on record?
A: The yeast fitness was 0.791.

Q: Which yeast fitness does the source give for GUUCCGUUGGCGUAAUGGUGGCGCGUCUCCCUCCUAAGGAGAAGACUGCGGGUUCGAGUCCCGUACGGAACG [A20G A21G] here?
A: Its yeast fitness is 0.986.

Q: With GUUCCGUUGGCGUAAUGGUCACGCGUCUCCCUCCUAAGGAGAAGACUGCGGGUUCGACUCCCGUACGGAACG [A20C G58C] as the variant, how does the yeast fitness read?
A: Its yeast fitness is 1.03.

Q: For GUUCCGUUGGCGUAAUGGUCACGCGUCUCCCUCCUAAGGAGAAGACUGCGGGUUCGAGUCCCAUACGGAACG [A20C G63A], which yeast fitness is on record?
A: Its yeast fitness is 0.843.

Q: Which yeast fitness does the source give for GUUCCGUUGGCGUAAUGGUGGCGCGUCUCCCUCGUAAGGAGAAGACUGCGGGUUCGAGUCUCGUACGGACCG [A20G A21G C34G C61U A70C] here?
A: The yeast fitness was no more than 0.5.

Q: With GUUCCGUUGGCGUAAUGGUCACGCGACUCCCUCCUAAGGAGAAGACUGCGGGUUCGAGUCACGUUCGGAACG [A20C U26A C61A A65U] as the variant, how does the yeast fitness read?
A: The yeast fitness was 0.555.

Q: With GUUCCGUUGGCGUAAUGGUGACGCGUCUCCCUCCUGUGGAGAAGACUGCGGGUUCGAGUCCCGUACGGAACG [A20G A36G A37U] as the variant, how does the yeast fitness read?
A: The yeast fitness was no more than 0.5.

Q: For GUUCCGUUGGCGUAAUGGUGACGCGUCUCCCUCCUACGAAGAAGACUGCGGGUUCGAGUCCCGUUCGGACCG [A20G A37C G39A A65U A70C], which yeast fitness is on record?
A: Its yeast fitness is no more than 0.5.

Q: For GUUCCGUUGGCGUAAUGGUGACGCGUCUCCCUCCUAAGGAGAAGACUGCGGGUUCGAGUCCCGUACGGAACG [A20G], which yeast fitness is on record?
A: The yeast fitness was 1.
